Laboratory results from ChEMBL document CHEMBL4393678, “Novel Tetrahydroquinazolinamines as Selective Histamine 3 Receptor Antagonists for the Treatment of Obesity” (J Med Chem, 2019).
Active and inactive are the calls of the source. The rule behind the calls is not given here.

Experiments:
[1] = molecular target: Histamine H1 receptor (Homo sapiens) (UniProt P35367); test: Antagonist activity at H1R (unknown origin) expressed in HEK293 cells harboring luc2P/NFAT-RE plasmid at 10 uM after 6 to 8 hrs by luciferase reporter gene assay; type: cell-based
Histamine H1 receptor (Homo sapiens), sequence (P35367 whole entry): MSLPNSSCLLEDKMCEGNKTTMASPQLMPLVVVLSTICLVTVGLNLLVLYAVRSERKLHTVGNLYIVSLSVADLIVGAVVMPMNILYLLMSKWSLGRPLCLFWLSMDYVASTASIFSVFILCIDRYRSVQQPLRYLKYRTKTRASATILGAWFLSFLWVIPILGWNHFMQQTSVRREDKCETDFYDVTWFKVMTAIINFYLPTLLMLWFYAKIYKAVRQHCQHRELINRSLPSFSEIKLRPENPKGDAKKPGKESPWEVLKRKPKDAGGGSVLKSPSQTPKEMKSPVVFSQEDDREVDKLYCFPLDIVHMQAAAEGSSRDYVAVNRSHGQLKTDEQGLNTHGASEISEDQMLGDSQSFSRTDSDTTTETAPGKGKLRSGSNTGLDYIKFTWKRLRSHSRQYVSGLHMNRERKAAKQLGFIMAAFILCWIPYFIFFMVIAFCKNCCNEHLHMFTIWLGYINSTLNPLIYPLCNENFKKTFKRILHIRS
How it was run: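 NFAT-RE luciferase assay in HEK293T cells transiently co-transfected with luc2P/NFAT-RE plasmid and receptor plasmid. Cells plated in DMEM and incubated overnight at 37 °C, 5% CO₂. Compounds and reference ligands applied for 6-8 h. Luciferase read after adding Bright-Glo substrate (1 mg/ml final).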

[2] = molecular target: T1, G-protein coupled bile acid receptor 1 (Homo sapiens) (UniProt Q8TDU6); test: Antagonist activity at Gs-coupled GPBAR1 (unknown origin) expressed in HEK293T cells assessed as reduction in histamine-induced inhibition of forskolin-stimulated cAMP accumulation preincubated for 10 to 15 followed by histamine addition for 10 mins and subsequent forskolin-stimulation by Glo-sensor assay; type: functional, cell-based
T1 sequence (whole entry): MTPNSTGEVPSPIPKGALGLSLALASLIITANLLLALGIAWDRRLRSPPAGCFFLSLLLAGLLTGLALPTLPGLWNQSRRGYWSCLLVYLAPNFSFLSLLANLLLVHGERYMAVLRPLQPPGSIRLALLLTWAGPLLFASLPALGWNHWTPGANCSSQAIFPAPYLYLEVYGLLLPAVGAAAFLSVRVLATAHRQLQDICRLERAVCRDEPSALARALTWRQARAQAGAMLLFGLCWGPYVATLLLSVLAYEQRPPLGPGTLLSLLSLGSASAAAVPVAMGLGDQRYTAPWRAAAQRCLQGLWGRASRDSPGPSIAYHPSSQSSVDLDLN

[3] = test system: Mus musculus; test: Anti-obesity activity in high fat diet-induced obese C57BL/6J mouse model assessed as reduction in body fat mass at 20 mg/kg, po measured after 6 weeks relative to control by NMR-based magnetic resonance imaging analysis; type: functional; parameters: scale not given: the % may be the effect or the level left
[4] = test system: Mus musculus; test: Anorexic effect in high fat diet-induced obese C57BL/6J mouse model assessed as reduction in cumulative food intake at 10 mg/kg, po pretreated for 30 mins followed by food addition measured after 4 hrs relative to control; type: functional; parameters: scale not given: the % may be the effect or the level left
How it was run: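 Male C57BL/6J mice on high-fat diet, starved 12 h (8 am–8 pm) with water available, housed singly. Oral dose in 5% gum acacia in normal saline, vehicle group alongside. Food given 30 min after dosing, and cumulative intake measured over the 4 h night phase (9 pm–1 am). One-way ANOVA with Newman-Keuls test.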

[5] = Protein binding in C57BL/6J mouse plasma by equilibrium dialysis method; type: ADME, cell-free; conditions: read-out: PPB (converted)
How it was run: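 Plasma protein binding and unbound fraction in mouse brain tissue homogenate measured by equilibrium dialysis.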

[6] = test system: Mus musculus; test: Anti-obesity activity in 16 hrs fasted db/db-induced obese C57BL/6J mouse model assessed as change in blood HDL level at 20 mg/kg, po measured after 6 weeks; type: functional, organism-based
[7] = test system: Mus musculus; test: Anorexic effect in 12 hrs fasted db/db-induced obese C57BL/6J mouse model assessed as reduction in cumulative food intake at 20 mg/kg, po pretreated for 30 mins followed by food addition measured after 4 hrs relative to control; type: functional; parameters: scale not given: the % may be the effect or the level left
How it was run: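 Mice starved 12 h (8:00 am to 8:00 pm) with water available, then housed singly. Compound given orally in 5% gum acacia in normal saline; vehicle group received the same. Cumulative food intake measured over 4 h of the night phase (9:00 pm to 1:00 am), starting 30 min after dosing. Antagonism arms: imitet 5 mg/kg i.p. 30 min before compound, or α-methyl-DL-histidine 20 mg/kg i.p. 2 h before.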

Compound: COc1ccc(-c2nc(N)nc3c2CCCC3C)cc1 (racemic)
- inhibition [1]: inactive
- inhibition [2]: inactive
- Activity [3]: 27.1%
- Activity [4]: 26%
- fraction unbound [5]: 0.0424
- Activity [6]: inactive
- Activity [7]: 33%
